Among the data in ChEMBL document CHEMBL3124923, “Isolation, structure elucidation, and biological activity of altersolanol P using Staphylococcus aureus fitness test based genome-wide screening” (2014) are MIC and Activity values, retold here.

Converted amounts (≈) assume the structure as drawn. The source made the active and inactive calls. No cut-off for these calls is given here.

What all share (format): functional
In experiment [1] the test system is Staphylococcus aureus. Nature of the experiment: Antimicrobial activity against Staphylococcus aureus.
The test system of another experiment is Pseudomonas aeruginosa. The experiment is described as follows: Antimicrobial activity against Pseudomonas aeruginosa.
Experiment [2] relates to Staphylococcus aureus. Nature of the experiment: Antimicrobial activity against Staphylococcus aureus Smith MB 2865 after 20 hrs by 2-fold serial broth dilution method in presence of 50 % human serum. To be noted: for MIC: Smith MB 2865, 20 h. Put shortly:
(§1)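 MIC for each strain determined following the NCCLS (now CLSI) method, using 2-fold serial dilution of the compound. For the S. aureus Smith strain, MIC was also run with 50% human serum in the medium.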
For orientation: In broth dilution the organism is exposed to a series of concentrations in liquid medium.

In another experiment the test system is Candida albicans. The experiment is described as follows: Antimicrobial activity against Candida albicans MY 1055 after 20 hrs by 2-fold serial broth dilution method. The following applies: MY 1055, 20 h. The gist of the method:
as §1

Experiment [3] deals with Streptococcus pneumoniae. Nature of the experiment: Antimicrobial activity against Streptococcus pneumoniae CL 2883 grown in iso sensitet medium after 20 hrs by 2-fold serial broth dilution method. The following applies: CL 2883, 20 h. The gist of the method: as §1
Experiment [4] relates to Escherichia coli. Nature of the experiment: Antimicrobial activity against wild-type Escherichia coli MB 2884 after 20 hrs by 2-fold serial broth dilution method. The following applies: MB 2884, 20 h. The gist of the method: as §1
The test system of another experiment is Haemophilus influenzae. The experiment is described as follows: Antimicrobial activity against Haemophilus influenzae MB 4572 after 20 hrs by 2-fold serial broth dilution method. The following applies: MB 4572, 20 h. The gist of the method:
as §1

The subject of experiment [5] is Streptococcus pneumoniae. Nature of the experiment: Antimicrobial activity against Streptococcus pneumoniae CL 2883 grown in 2.5 % lysed horse blood medium after 20 hrs by 2-fold serial broth dilution method. The following applies: CL 2883, 20 h. The gist of the method: as §1
For another experiment, the system named is Enterococcus faecalis. Nature of the experiment: Antimicrobial activity against vancomycin-sensitive Enterococcus faecalis CL 8516 after 20 hrs by 2-fold serial broth dilution method. The following applies: CL 8516, 20 h. The gist of the method:
(§2)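 MIC read following the NCCLS (now CLSI) method, using 2-fold serial dilutions of test compound against each strain.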

Experiment [6] relates to Escherichia coli. Nature of the experiment: Antimicrobial activity against Escherichia coli MB 5746 harboring envA/tolC gene after 20 hrs by 2-fold serial broth dilution method. To be noted: MB 5746, 20 h. The gist of the method: as §2
The test system of the next experiment is Bacillus subtilis. Nature of the experiment: Antimicrobial activity against Bacillus subtilis MB 964 after 20 hrs by 2-fold serial broth dilution method. To be noted: MB 964, 20 h. The gist of the method: as §1
The subject of experiment [7] is Staphylococcus aureus. Nature of the experiment: Antimicrobial activity against Staphylococcus aureus Smith MB 2865 after 20 hrs by 2-fold serial broth dilution method. The following applies: Smith MB 2865, 20 h. Put shortly:
as §1

With `COc1cc(O)cc2c1C(=O)C1=C(C2=O)[C@H](O)[C@](C)(O)[C@H](O)[C@H]1O`, the MIC in the experiment on Staphylococcus aureus [1] and in the experiment with Pseudomonas aeruginosa was 12.5 µg/mL (≈ 37.2 µM) each time.

Take `COc1cc(O)c2c(c1)C(=O)C1=C(C[C@@H](O)[C@@](C)(O)C1)C2=O` [ALTERSOLANOL B]: the MIC against Staphylococcus aureus [1] and with Pseudomonas aeruginosa was 12.5 µg/mL (≈ 41.1 µM) in each case.

Take `COc1cc(O)c2c(c1)C(=O)[C@@H]1[C@H](C[C@@H](O)[C@@](C)(O)[C@@H]1O)[C@H]2O` [ALTERSOLANOL K]: the result in the experiment with Staphylococcus aureus [2] was Active. Also, the MIC against Staphylococcus aureus [1] turned out to be 12.5 µg/mL (≈ 38.5 µM); in the experiment with Pseudomonas aeruginosa it was 12.5 µg/mL (≈ 38.5 µM); in the experiment on Candida albicans, 8 µg/mL (≈ 24.7 µM).

Regarding `COc1cc(O)c2c(c1)C(=O)C1=C(C2=O)[C@H](O)[C@@H](O)[C@@](C)(O)[C@@H]1O` [ALTERSOLANOL A], the MIC against Staphylococcus aureus [1] and against Pseudomonas aeruginosa was 12.5 µg/mL (≈ 37.2 µM) throughout.

For the molecule `COc1cc(O)c2c(c1)C(=O)[C@H]1C[C@](C)(O)[C@H](O)C[C@@H]1[C@H]2O` [ALTERSOLANOL J], the MIC with Staphylococcus aureus [1] and in the experiment on Pseudomonas aeruginosa was 12.5 µg/mL (≈ 40.5 µM) each time.

With `C[C@@]1(O)CCC2=C(C(=O)c3cccc(O)c3C2=O)[C@@H]1O`, the MIC is 4 µg/mL (≈ 14.6 µM) against Streptococcus pneumoniae [3]; greater than 64 µg/mL with Staphylococcus aureus [2]; 2 µg/mL (≈ 7.29 µM) in the experiment with Staphylococcus aureus [1]; greater than 64 µg/mL in the experiment with Escherichia coli [4]; 2 µg/mL (≈ 7.29 µM) in the experiment on Haemophilus influenzae; 8 µg/mL (≈ 29.2 µM) in the experiment with Streptococcus pneumoniae [5]. Moreover, the MIC with Enterococcus faecalis was determined as 1 µg/mL (≈ 3.65 µM); with Escherichia coli [6], 32 µg/mL (≈ 117 µM); against Bacillus subtilis it was 2 µg/mL (≈ 7.29 µM); against Candida albicans it was 8 µg/mL (≈ 29.2 µM); in the experiment on Staphylococcus aureus [7], 4 µg/mL (≈ 14.6 µM).

Take `CC1(C)S[C@@H]2[C@H](NC(=O)Cc3ccccc3)C(=O)N2[C@H]1C(=O)O` [PENICILLIN G]: the MIC against Streptococcus pneumoniae [3] is less than 0.015 µg/mL; with Staphylococcus aureus [2], 0.12 µg/mL; with Haemophilus influenzae, 0.06 µg/mL (≈ 0.179 µM); against Streptococcus pneumoniae [5], less than 0.015 µg/mL; against Enterococcus faecalis, 4 µg/mL (≈ 12 µM); in the experiment with Escherichia coli [6], 8 µg/mL (≈ 23.9 µM). Besides, the MIC is less than 0.06 µg/mL with Bacillus subtilis, greater than 64 µg/mL in the experiment on Candida albicans and less than 0.06 µg/mL against Staphylococcus aureus [7].

On to `COc1cc(O)c2c(c1)C(=O)C1=C(C[C@H](O)[C@@](C)(O)[C@@H]1O)C2=O`, for which the MIC against Staphylococcus aureus [1] and with Pseudomonas aeruginosa was 12.5 µg/mL (≈ 39 µM) in each case.

With `COc1cc(O)c2c(c1)C(=O)C1=C(C2=O)[C@H](O)[C@H](O)[C@@](C)(O)[C@@H]1O`, the MIC against Staphylococcus aureus [1] and in the experiment on Pseudomonas aeruginosa was 12.5 µg/mL (≈ 37.2 µM) each time.

On to `COc1cc(O)c2c(c1)C(=O)C1=C(C[C@@H](O)[C@@](C)(O)[C@@H]1O)C2=O` [ALTERSOLANOL C], for which the MIC in the experiment on Staphylococcus aureus [1] and in the experiment on Pseudomonas aeruginosa was 12.5 µg/mL (≈ 39 µM) in each case.

Turning to `COc1cc(O)cc2c1C(=O)C1=C(C2=O)[C@@H](O)[C@](C)(O)[C@H](O)[C@H]1O`, the MIC against Staphylococcus aureus [1] and in the experiment on Pseudomonas aeruginosa was 12.5 µg/mL (≈ 37.2 µM) each time.

As to `COc1cc(O)c2c(c1)C(=O)C1=C(C2=O)[C@H](C)[C@@H](O)[C@@](C)(O)[C@@H]1O`, the MIC against Staphylococcus aureus [1] and against Pseudomonas aeruginosa was 12.5 µg/mL (≈ 37.4 µM) each time.
